# Hits are enriched below; roughly 1.7% of the tested compounds scored in any of these assays.
# HNF4A DNA FP: change in binding of human HNF4 alpha to DNA; P41235; HNF4a-FITC DNA binding, fluorescence polarization, 1 h; activity change, % at 10 µM; hit rate 0.3% among 360,000; in the data active = activity change above about 30%, passing the limit was not always enough
# Target sequence (P41235 whole entry, looked up): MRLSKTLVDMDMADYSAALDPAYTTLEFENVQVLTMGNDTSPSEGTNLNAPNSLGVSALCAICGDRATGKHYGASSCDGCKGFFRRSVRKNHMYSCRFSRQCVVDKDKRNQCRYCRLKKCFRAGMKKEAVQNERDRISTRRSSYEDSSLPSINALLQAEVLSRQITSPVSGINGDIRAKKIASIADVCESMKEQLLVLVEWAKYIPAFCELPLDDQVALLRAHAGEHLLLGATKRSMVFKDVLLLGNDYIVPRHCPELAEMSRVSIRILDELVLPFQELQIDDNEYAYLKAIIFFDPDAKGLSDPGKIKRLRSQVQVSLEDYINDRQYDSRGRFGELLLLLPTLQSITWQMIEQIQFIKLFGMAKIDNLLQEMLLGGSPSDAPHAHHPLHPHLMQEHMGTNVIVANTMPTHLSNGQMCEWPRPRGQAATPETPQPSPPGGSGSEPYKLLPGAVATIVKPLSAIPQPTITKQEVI
# NR1D1 modulator: Rev-erb alpha (human) modulation; Rev-erbα–FITC-DNA binding, fluorescence polarization, 90 min; activity, % at 10 µM; AID 1259318; P20393; hit rate 0.79% among 370,000;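 active = activity above about 14%, limit read from the data; passing the limit was not always enough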;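 also: 0% = DMSO wells with 35 nM protein and 100% = DMSO wells with 750 nM protein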
# TPT1 inhibitor: C. albicans TPT1 enzyme inhibition; recombinant caTPT1, FP RNA substrate dephosphorylation; inhibition, % at 5 µM; hit rate 0.81% among 300,000; AID 1962;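 active = inhibition above the mean of all tested compounds plus 3 SD, set per screening campaign, cut at about 24% in these data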;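 also: plate controls were DMSO alone for no effect and ferristatin control at 100 nM for full effect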
# CSN deneddyl inh: CSN deneddylation inhibition; inhibition, % at 12.5 µM; hit rate 0.38% among 360,000; Purified CSN, SCF-Nedd8-OG deneddylation, fluorescence polarization;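 active = pattern-corrected inhibition above about 35%, with an unprinted fluorescence ratio check between 0.5 and 1.5, limit read from the data, passing the limit was not always enough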;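 also: 0% = enzyme with substrate and 100% = substrate without enzyme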
#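 Detection – fluorescence polarization · System – HEK293T-derived human Csn5 enzyme · Controls – substrate-only high control, full reaction low control · Timing – 90 min, room temperature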
# NR1D1 mod conf: confirmation of modulators of human Rev-erb alpha DNA binding | AID 1259319 | hit rate 61% among 3,000 | Rev-erb alpha FITC-DNA binding, fluorescence polarization, 90 min | activation, % at 25 µM | shares compounds with NR1D1 modulator;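 active = activation at or above a set limit, or at least 3 SD above the negative control mean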;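 also: 0% = 35 nM protein with DMSO and 100% = 750 nM protein high control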
# RORg DNA counter: counter-screen for Rev-erb alpha modulators: RORgamma DNA binding | shares compounds with NR1D1 modulator | purified RORgamma protein-FITC-DNA binding, fluorescence polarization | IC50, µM | hit rate 8% among 910;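 active = Compounds whose fitted half-maximal concentration for disrupting protein-DNA binding is below 10 micromolar; the record names Rev-erb in its text, so the target is in doubt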
# Active calls of the source: *; i = inactive; / = no result shown.
SMILES,HNF4A DNA FP,NR1D1 modulator,TPT1 inhibitor,CSN deneddyl inh,NR1D1 mod conf,others
CC(=O)CC[C@@H]1CC[C@]2(CCCN(S(=O)(=O)c3ccccc3)C2)O1,/,3,/,/,/,
CC(C)(C)C1CCC2(CC1)C(C#N)=C(SCC(=O)Nc1ccccc1)NC(=O)C2C#N (centres undefined),-2,-2,5,3,/,
COC(=O)C1=C(C)NC(=S)NC1c1ccc(Br)cc1 (centres undefined),/,6,/,/,/,
COc1ccc(-c2cc(C(=O)Nc3ccc(Br)cc3)no2)cc1,3,35*,-3,5,-1,
Nc1c(C(=O)O)sc2nc(-c3ccccc3)cc(-c3ccccc3)c12,18,-6,22,2,/,
COc1ccc(NC(=O)COc2nc3ccccc3nc2N2CCOCC2)c(OC)c1,0,24*,-7,-10,10,
Cc1ccc2[nH]c(=O)c(CN(C(=O)c3cccs3)c3ccccc3)cc2c1,2,52*,1,-9,96*,RORg DNA counter=>40
CC(C)CN(CC(C)C)C(=O)c1ccc2c(c1)NC(=O)C(C)(C)O2,/,-4,/,/,/,
Cc1cc(C=O)c(C)n1-c1cccc(C(=O)O)c1,-9,-4,0,9,/,
COc1ccc(C(=O)CSc2nnc(-c3cccnc3)n2-c2ccc(C)cc2)cc1,/,0,/,/,/,
COc1ccccc1C(=O)COC(=O)c1cc(=O)[nH]c2ccccc12,-4,14,0,3,/,
CCOC(=O)c1c(NC(=S)Nc2ccccc2)sc2c1CCCCC2,2,/,1,1,/,
COc1ccc(CNC(=O)CS(=O)(=O)Cc2nc(-c3cccc(OC)c3)oc2C)cc1,-1,25*,-1,-1,22*,
CCn1c(SCc2ccc(C(C)(C)C)cc2)nnc1-c1ccc(C(C)(C)C)cc1,/,-2,/,/,/,
CC(=O)c1sc(NC(=O)c2ccc(Cl)cc2)nc1C,-1,26*,-3,0,17,
COc1cc(/C=C(\C#N)C(=O)Nc2cc(C(F)(F)F)ccc2Cl)ccc1OCC(=O)Nc1cccc(C(F)(F)F)c1,21,34*,12,-1,19*,
Cc1ccnc(NS(=O)(=O)c2ccc(NC(=O)c3cc(-c4ccc(Br)cc4)nc4ccccc34)cc2)n1,3,39*,3,1,17*,
COC(=O)c1cc2c(c3c4cc(OC)ccc4n(C(=O)c4ccccc4)c13)C(=O)N(Cc1ccco1)C2,/,0,/,/,/,
O=C(N=c1ccn(-c2nc3ccccc3nc2NS(=O)(=O)c2ccccc2)cc1)c1cccs1,7,174*,2,18,145*,RORg DNA counter=>40
O=C(COc1ccccc1)Nc1nc2cc3c(cc2s1)OCCO3,-2,76*,-2,4,50*,RORg DNA counter=>40
O=[N+]([O-])c1cnccc1Nc1cccc(F)c1,-3,-6,-4,2,/,
COc1ccccc1C(=O)COC(=O)c1cc(S(=O)(=O)N2CCCCC2)ccc1N1CCOCC1,2,-2,0,-3,/,
O=C(O)CSc1ncnc2c1sc1nc(-c3ccccc3)c3c(c12)CCC3,3,-3,2,6,/,
COc1ccc2cc(/C=N/NC(=O)CN(c3ccccc3C)S(=O)(=O)c3ccccc3)c(Cl)nc2c1,15,29*,0,11,8,
Cc1cc(NC(=O)CC(C)(C)C)nc2c1c(=O)oc1ccccc12,4,38*,0,5,8,
SMILES,HNF4A DNA FP,NR1D1 modulator,TPT1 inhibitor,CSN deneddyl inh,NR1D1 mod conf,others
CNc1nc(N)c([N+](=O)[O-])c(Nc2cccc(Br)c2)n1,/,-2,/,/,/,
Cc1cccc(-c2nc3c(c(=O)c4ccccc4n3C)c(=O)n2-c2ccccc2)c1,0,40*,-5,-2,29*,
NC[C@H]1O[C@H](O[C@H]2C(O[C@@H]3O[C@H](CO)[C@@H](O)[C@H]3O)[C@@H](O)[C@H](N)C[C@@H]2N)[C@H](N)[C@@H](O)[C@@H]1O (some centres undefined),/,-2,/,/,/,
Cc1ccc(S(=O)(=O)/N=C2/NC(=O)/C(=C/c3ccccn3)S2)cc1,-4,1,-1,6,/,
C[S+](C)CC[C@H](N)C(=O)O,/,-6,/,/,/,
CC[C@H](C)/C=C(C)/C=C/c1cc2c(cn1)C(=O)[C@@](C)(OC(C)=O)C(O)=C2Cl,-9,2,/,5,/,
O=S(=O)(c1ccc(C(F)(F)F)cc1)N1CCCc2nc(-c3ccc(Br)cc3)ccc21,/,-1,/,/,/,
CCOc1ccc(NC(=O)CSc2nc(C3CC3)nc3ccccc23)cc1,-4,129*,1,-8,59*,RORg DNA counter=>40
CC(=O)N1CCN(c2ccc(N3CCN(Cc4ccccc4)[C@H](C)C3)c(C)c2)[C@H](C)C1,/,-5,/,/,/,
COc1ccc(C(C)=O)cc1CSc1nc2ccccc2c(=O)n1-c1ccccc1,0,36*,-5,4,36*,RORg DNA counter=>40
Cc1cc(C)cc(Nc2nc3c(S(=O)(=O)c4ccccc4)nnn3c3ccccc23)c1,0,52*,2,-7,2,
Cc1ccc(O)c(N=Nc2nccs2)c1,0,20*,/,-4,7,
COc1ccc2nc(-c3ccccc3)[nH]c(=O)c2c1,-1,13,/,-4,/,
COc1cccc(CCc2ccccc2OCC(CN(C)C)OC(=O)CCC(=O)O)c1 (centres undefined),/,-6,/,/,/,
N#C/C(C(=O)NCCc1ccccc1)=C1/N=C(NC(=O)c2cccs2)c2ccccc21,9,-7,3,3,/,
O=C(CSc1ncnc2c1oc1ccccc12)Nc1cccc(Cl)c1,-1,430*,0,1,371*,RORg DNA counter=i
CC(=O)C1=CCN(C)CC1,/,3,/,/,/,
Cc1ccc(C(=O)N2N=C(c3ccccc3O)CC2c2ccccc2)cc1 (centres undefined),2,38*,2,3,25*,
COC(=O)c1ccc(CSc2ncnc3c2oc2ccccc23)o1,1,147*,-6,0,144*,RORg DNA counter=>40
CN1c2ccccc2C(C)(C)C12C=Nc1c(cc(N3CCOCC3)c3ccccc13)O2 (centres undefined),-4,2,/,16,/,
O=C(Nc1nnc(-c2ccccc2Cl)s1)c1ccccc1F,-1,27*,/,-1,3,
CN1/C(=C/C=C(C#N)C#N)C(C)(C)c2ccccc21,-96,15,13,-105,/,
CC(C)(C)OC(=O)N1CCC2CCN(CCc3ccccc3)CC21 (centres undefined),/,-12,/,/,/,
O=C(CSc1nnc(-c2cccnc2)n1-c1ccc(Cl)cc1)Nc1ccccc1-c1ccccc1,/,-3,/,/,/,
COc1ccccc1-c1ccc2c(c1)C(C)(Cc1cccc(C#N)c1)C(=O)N2 (centres undefined),2,46*,/,0,43*,RORg DNA counter=>40
CC(C)CC1NC(=O)c2cc3ccccc3cc2-n2c1nc1ccc(Cl)cc1c2=O (centres undefined),-10,16*,/,5,1,
COc1cccc2c1cc1c(=O)n(CC(=O)NCCCc3ccccc3)nc(C)n12,2,/,-1,-3,/,
O=C(Nc1ccc2c(c1)C(=O)NC2=O)c1cc(Cl)ccc1Cl,-2,144*,1,0,121*,RORg DNA counter=>40
